# Hits are enriched below; roughly 3.3% of the tested compounds scored in any of these assays.
# mABHD4 FP: inhibitors of mouse ABHD4; inhibition, % at 8.92 µM; Q8VD66; hit rate 0.54% among 370,000; purified mABHD4, FP-Rh probe fluorescence polarization;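 active = inhibition exceeding the mean over every tested compound plus 3 SD, cut at about 30% in these data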;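 note: 0% = plate median of compound wells and 100% = S159A mutant with DMSO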
# Target sequence (Q8VD66 whole entry, looked up): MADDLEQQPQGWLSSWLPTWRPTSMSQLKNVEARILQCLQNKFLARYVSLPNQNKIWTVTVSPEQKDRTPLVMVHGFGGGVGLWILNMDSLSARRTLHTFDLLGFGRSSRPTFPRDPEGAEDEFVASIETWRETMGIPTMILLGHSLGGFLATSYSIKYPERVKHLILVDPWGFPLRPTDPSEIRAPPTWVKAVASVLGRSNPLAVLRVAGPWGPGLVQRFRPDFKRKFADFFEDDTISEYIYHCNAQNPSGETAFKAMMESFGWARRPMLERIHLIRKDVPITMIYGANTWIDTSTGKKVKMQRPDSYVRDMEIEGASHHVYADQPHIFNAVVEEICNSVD
#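 Test system: mABHD4 protein; Read-out basis: % inhibition; Incubation: 45 min + 60 min at 25 °C; Repeats: single replicate; Technique: fluorescence polarization with parallel and perpendicular emission, 525/598 nm; Compound: 8.92 µM, single dose; Benchmarks: full inhibition S159A mutant plus DMSO, zero as sample-well median.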
# rCAG binder: r(CAG) repeat RNA binding; TO-PRO-1 dye displacement fluorescence; inhibition, % at 3 µM; hit rate 1.3% among 370,000; AID 651821;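 active = inhibition above the plate cutoff, the mean of all test compounds on that plate plus 3 SD, cut at about 35% in these data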;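 note: 0% = DMSO alone and 100% = 100 µM mitoxantrone as full dye displacement; higher means more dye released from RNA so lower well fluorescence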
# HTRA1 inh: blocks human HTRA1 serine peptidase. recombinant HTRA1, FP-rhodamine activity-based probe, fluorescence polarization. inhibition, % at 5.96 µM. hit rate 0.5% among 340,000. AID 504803; in the data active = inhibition above about 36%;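 note: 0% = enzyme with DMSO and 100% = wells lacking enzyme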
# PRMT1 inh: blocks human protein arginine methyltransferase 1; inhibition, % at 2.79 µM; recombinant PRMT1, activity-based probe fluorescence polarization; hit rate 1.3% among 370,000;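 active = inhibition above about 21% made by adding two undisclosed values, limit read from the data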
# SIAE primary: inhibitors of human sialic acid acetylesterase SIAE; SIAE FP-Rh probe binding, fluorescence polarization; inhibition, % at 9.66 µM; hit rate 0.69% among 370,000; AID 1053197;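 active = inhibition above a cutoff: mean of compounds within the control limits plus 3 SD of those, cut at about 17% in these data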;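 note: 0% = plate median of compound wells and 100% = probe without SIAE protein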
# mABHD4 conf: ABHD4 (mouse) inhibition, FP confirmation | shares compounds with mABHD4 FP | purified mABHD4, FP-Rh probe fluorescence polarization | inhibition, % at 8.92 µM | hit rate 55% among 1,800;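 active = mean inhibition across replicates above the hit cutoff set in the primary screen, cut at about 30% in these data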;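 note: 0% = wild-type ABHD4 with DMSO and 100% = catalytically dead S159A mutant with DMSO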
# An asterisk follows results filed as active; i = inactive; . = not tested or not shown.
SMILES,mABHD4 FP,rCAG binder,HTRA1 inh,PRMT1 inh,SIAE primary,mABHD4 conf
COC(=O)c1ccccc1S(=O)(=O)N1CCC(C(=O)NC2CCCCC2C)CC1 (stereo not drawn),10,0,3,1,-3,.
c1cc2c(cc1CNc1ccc(N3CCOCC3)cc1)OCO2,30*,8,30,5,12,-15
CCOc1ccccc1N1CN(C2CCCCC2)CNC1=S,70*,-7,.,0,5,1
Cc1cc(C)cc(N(CC(=O)NC2CCC(C)CC2)S(=O)(=O)c2ccc(C)c(C)c2)c1 (stereo not drawn),7,1,.,-1,2,.
CCCc1cc(=O)[nH]c(SCC(=O)Nc2ccc3ccccc3c2)n1,-9,15,-15,3,-5,.
Cc1ccc(S(=O)(=O)NC(=O)C2(C)CCN2C(=O)C2(c3ccc(Cl)cc3)CC2)nc1 (stereo not drawn),1,9,.,-1,4,.
Cc1ccc(CN2CCCCC(NC(=O)c3ccc(C)cc3)C2=O)cc1 (stereo not drawn),2,-1,.,3,3,.
COc1cc(CNC(C)c2ccccc2)cc(Br)c1OCc1ccccc1 (stereo not drawn),11,-7,-15,-1,-2,.
COCCN1C(=O)/C(=C2/C(=O)N(CC(=O)Nc3ccccc3Cl)c3ccccc32)SC1=S,-1,0,-3,2,0,.
COc1cc(CNc2ccc3[nH]c(=O)[nH]c3c2)ccc1OCc1ccccc1C,17,5,4,11,11,.
O=[N+]([O-])c1c(NCc2ccccc2)cc(N2CCc3ccccc3C2)c2nonc12,1,0,-4,0,-4,.
Cc1nc2nc(C)n(CCN3CCOCC3)c(=O)c2c(-c2cccc([N+](=O)[O-])c2)c1C(=O)CCCCCCCCCCN1CCC(c2ccccc2)(c2ccccc2)CC1,30*,10,-39,0,9,39*
CNC[C@H](Cc1ccccc1)NC[C@@H](Cc1cccc2ccccc12)NCCc1ccc(C)cc1,49*,11,1,5,0,49*
O=c1onc(-c2cccnc2)n1-c1ccccc1F,2,-1,6,-3,4,.
CN(C(=S)Nc1cccnc1)c1ccc(O)cc1,47*,8,22,33*,12,7
O=C(O)c1ccccc1/C=N/Nc1ccc(S(=O)(=O)N2CCCC2)cc1[N+](=O)[O-],2,8,-3,-3,1,.
COc1cccc2sc(N(CCCN(C)C)C(=O)c3ccc(S(=O)(=O)N4CCCc5ccccc54)cc3)nc12,2,-2,0,4,-1,.
O=C(O)CCCCCNC(=O)c1ccncc1,0,-1,5,-3,-2,.
CC(C)=CCC/C(C)=C/C[C@]12C[C@H](C(=O)O)N(C(=O)OC(C)(C)C)[C@@H]1N(C(=O)OC(C)(C)C)c1ccccc12,51*,.,.,6,1,40*
O=C(COc1ccc2c(-c3ccccc3)cc(=O)oc2c1)NCC1CCC(C(=O)O)CC1 (stereo not drawn),40*,7,1,3,-1,42*
Cc1csc(NC(=O)C(C)N2C(=O)c3ccccc3S2(=O)=O)n1 (stereo not drawn),1,0,13,0,3,.
COc1ccc2c(c1)O/C(=C\c1ccccc1C)C2=O,-5,6,-24,-3,-3,.
Cc1cccc(N2C(=O)SC(N(C)c3ccccc3)C2=O)c1 (stereo not drawn),64*,-6,-12,-1,-1,-9
F[B-](F)(F)COCc1ccccc1Br,80*,3,0,-4,-2,70*
CCc1nc2ccc(C(=O)Nc3cc(-c4ccccc4)ccc3OC)cn2c1N(CC)Cc1cccc(Br)c1,31*,9,.,-2,2,27
SMILES,mABHD4 FP,rCAG binder,HTRA1 inh,PRMT1 inh,SIAE primary,mABHD4 conf
CC(=O)c1cnc(N(C)C)s1,1,-1,0,-1,-6,.
Cc1nn(-c2ccccc2)c2c1C(c1ccc([N+](=O)[O-])cc1)C(C#N)=C(N)O2 (stereo not drawn),42*,17,11,16,9,11
CC(C)c1ccc(Nc2ccc(C(=O)O)cc2[N+](=O)[O-])cc1,61*,21,-1,0,13,69*
Cc1cc(OCC(=O)Nc2ccccc2C)no1,0,1,0,1,3,.
Cc1cc(C(=O)Nc2ccc(Cl)c(Cl)c2)n(-c2ccccc2)n1,-16,1,.,-1,-20,.
Cc1cccc(Cc2c(C)nc3c(C(=O)N4CCN(Cc5ccc6c(c5)OCO6)CC4)cnn3c2C)c1,36*,-3,-7,1,-2,38*
C[C@H](CO)N1C[C@H](C)[C@@H](CN(C)C(=O)Nc2ccc(F)cc2)OCc2cn(nn2)CCCC1=O,3,-1,.,3,-1,.
O=C(CCS(=O)(=O)Cc1ccccc1)Nc1ncc([N+](=O)[O-])s1,0,0,4,5,-4,.
CCCCCn1c(CN2CCN(C)CC2)nc2c1c(=O)n(C)c(=O)n2C,30*,-1,5,-4,2,-16
CCC[C@@H](CN1CCC[C@H]1CN1C(N)=NC[C@H]1CC(C)C)N1C[C@@H]([C@H](C)CC)N(CCc2ccc(Cl)c(Cl)c2)C1=N,38*,9,-1,-1,6,34*
Cc1c(OCc2nn[nH]n2)ccc2c3c(c(=O)oc12)CCCC3,1,18,-7,-1,2,.
Nc1ccc(-c2c3ccc(=O)cc-3oc3cc(O)ccc23)cc1C(=O)O,30*,i,28,71*,13,40*
Cc1[nH]c2c(ccc3ccccc32)c1C1C(CCN)C1(C)C (stereo not drawn),30*,18,24,1,4,47*
CNc1ncnc2c1ncn2[C@H]1CN(Cc2cccnc2)C[C@@H](CO)O1,-1,2,.,-5,6,.
COC(=O)[C@]12C[C@H](CC(=O)NCc3ccc(C)o3)C(=O)N(Cc3ccc(Cl)cc3Cl)C1=C[C@H](C1CCCC1)O[C@@H]2C,-4,8,.,6,-10,.
CN1CCc2cccc3c2C1Cc1ccc(O)c(O)c1-3 (stereo not drawn),53*,3,36,47*,6,1
COC(=O)[C@]12C[C@H](CC(=O)NCc3cccs3)C(=O)N(Cc3cccc4ccccc34)C1=C[C@H](COCc1ccccc1)O[C@@H]2C,-13,13,.,2,-2,.
CCCOc1cccc(OCC(=O)Nc2nc3ccccc3[nH]2)c1,31*,4,-6,9,-3,26
Cc1ccc(CNc2nc(NCc3ccccc3)nc3ccsc23)c(C)c1,35*,2,.,0,11,47*
Cc1ccc(-n2nc(C)c3c2OC(N)=C(C#N)C3c2ccc(F)cc2)cc1 (stereo not drawn),37*,14,24,-1,2,10
Nc1ccc(Br)c2cccnc12,40*,5,20,6,4,16
O=C(N1CCCC1)n1ncc(-c2ccc(-c3ccccc3)cc2)n1,47*,.,.,2,-7,42*
CC(C)(O)C#Cc1ccc(CN2CCN(Cc3ccsc3)C(CCO)C2)s1 (stereo not drawn),93*,-6,5,-1,2,-3
